Source: PubChem (The Scripps Research Institute Molecular Screening Center)
Shown are actives, neighbours in structure and some others; about 1.8% of the full set was active somewhere.
M4 antag – blocks acetylcholine activation of human M4 receptor | inhibition, % at 3 µM | CHO-hM4 cells, ACh EC80, Fluo-8 calcium fluorescence | 360,000 tested, 0.73% active;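 active = inhibition above its plate's cutoff, the mean inhibition of sample wells plus 3 SD, cut at about 27% in these data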
CHRM4 PAM – CHRM4 positive allosteric modulation; P08173; 360,000 tested, 0.4% active; CHO-K1 hM4/Gqi5, Fluo-8 calcium fluorescence, ACh EC20; 0% = ACh EC20, 100% = maximal ACh; AID 624126; activation, % at 3 µM;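 active = activation above its plate's cutoff, the mean activation of sample wells plus 3 SD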
CHRM5 antagonist – blocks acetylcholine activation of human M5 receptor. P08912. CHO-hM5 cells, Fluo-8 calcium fluorescence, ACh EC80. inhibition, % at 3 µM. 360,000 tested, 0.59% active;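 active = inhibition above a per-plate cutoff, the mean of that plate's test compounds plus 3 SD, cut at about 27% in these data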
Target sequence (P08912 whole entry, looked up): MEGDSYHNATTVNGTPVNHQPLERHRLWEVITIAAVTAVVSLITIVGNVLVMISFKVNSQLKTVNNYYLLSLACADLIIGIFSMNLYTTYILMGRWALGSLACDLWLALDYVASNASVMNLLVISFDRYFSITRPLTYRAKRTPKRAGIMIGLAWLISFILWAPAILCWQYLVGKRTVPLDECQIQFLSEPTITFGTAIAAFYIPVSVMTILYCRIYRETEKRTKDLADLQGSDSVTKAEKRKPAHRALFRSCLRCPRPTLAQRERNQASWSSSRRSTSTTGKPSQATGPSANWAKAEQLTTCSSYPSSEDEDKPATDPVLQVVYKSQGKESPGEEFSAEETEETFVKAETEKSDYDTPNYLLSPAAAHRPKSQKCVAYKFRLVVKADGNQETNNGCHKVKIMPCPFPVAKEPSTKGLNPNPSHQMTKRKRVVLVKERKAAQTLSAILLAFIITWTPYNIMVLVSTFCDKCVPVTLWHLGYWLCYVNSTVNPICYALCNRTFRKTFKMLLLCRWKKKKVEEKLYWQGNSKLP
M4 ag – CHRM4 agonism in calcium assay; CHO-K1 hM4/Gqi5, Fluo-8 calcium fluorescence; vehicle 0%, full acetylcholine response 100%; activation, % at 3 µM; 360,000 tested, 0.14% active; P08173;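 active = activation above the run mean over all test wells plus 3 SD, cut at about 32% in these data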;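 note: peak over basal fluorescence ratio per well then scaled between controls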
CHRM5 agonist – CHRM5 agonism in calcium assay; CHO-K1 hM5 cells, Fluo-8 calcium fluorescence; 0% DMSO wells, 100% maximal acetylcholine response; activation, % at 3 µM; 360,000 tested, 0.19% active;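 active = activation above the run's mean over test compounds plus 3 SD, cut at about 23% in these data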;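 note: signal is peak over basal fluorescence ratio across the kinetic read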
CHRM5 PAM – CHRM5 positive allosteric modulation; P08912; CHO-K1 hM5, Fluo-8 calcium, ACh EC20 PAM; 0% = ACh EC20, 100% = ACh EC100; activation, % at 3 µM; 360,000 tested, 0.3% active; AID 624038;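 active = activation above the run cutoff, the mean activation of all test compounds plus 3 SD, cut at about 18% in these data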
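system = human M5 receptor in CHO-K1 cells | reagent = EC20 acetylcholine as agonist stimulus | compound dosing = single-point, 3 µM nominal | incubation = Fluo-8 loading 80 min at 37 °C plus 30 min room temperature | detection = Fluo-8 calcium dye fluorescence, kinetic read | benchmarks = low control EC20 acetylcholine (0%), high control EC100 acetylcholine (100%)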
Of the large screens only hits and unclear results are named; the others gave an inactive call.

CCC1Sc2ccc(S(=O)(=O)Nc3ccc(OC)c(OC)c3)cc2NC1=O (stereo not given)	CHRM5 antagonist 31
CNc1cc(-c2cc(OC)ccc2OC)ncn1	M4 antag 73
CCSc1ncc(Cl)c(C(=O)Nc2ccc(S(=O)(=O)Nc3onc(C)c3C)cc2)n1	CHRM5 antagonist 47.5
CC(C)(C)OC(=O)NCCCCCNC(=O)c1nc[nH]c1C(=O)NCc1ccc(CNC(=O)OC(C)(C)C)cc1	M4 antag 54, CHRM5 antagonist 33, M4 ag 34
Cc1cnc(C(=O)OCC(=O)Nc2cc(Cl)ccc2C#N)cn1	none
COc1ccc(NC(=O)Nc2ccc(F)c(Cl)c2)cc1	CHRM5 antagonist 35
COc1cccc(C(=O)Nc2nnc(S(=O)(=O)N(C)Cc3ccc(F)cc3)s2)c1	none
CSCc1c(C(=O)OCC(=O)c2ccc[nH]2)oc2ccccc12	none
COC(=O)Cc1ccc(OC(=O)CCS(=O)(=O)c2ccc(C)cc2)cc1	none
C[C@@H]1CN([C@H](C)CO)C(=O)CCCn2cc(nn2)CO[C@H]1CN(C)C(=O)Nc1ccc2c(c1)OCCO2	none
CC(=O)Nc1c(O)nc(SCC(=O)Nc2ccc(C(C)=O)cc2)[nH]c1=O	none
C=CCn1c(C)nnc1SCC(=O)Nc1cc(S(=O)(=O)N2CCCC2)ccc1Cl	none
Nc1[nH]ncc1-c1ccc(Cl)cc1	CHRM4 PAM 38
Cc1cc(/C=C(\C#N)C(N)=O)c(C)n1-c1ccc(N2CCOCC2)c([N+](=O)[O-])c1	CHRM5 agonist 29
Cc1ccc(-n2c(C)c(C)c3c(NCCO)ncnc32)cc1	none
CCOC(=O)C1=NN(c2ccc(OC)cc2)C2C(=O)N(c3ccccc3OC)C(=O)C12 (stereo not given)	none
CCCc1cc(=O)n2[nH]c(NCc3c(Cl)cccc3Cl)nc2n1	none
COc1ccc(OC)c(NC(=O)COC(=O)CCc2ccc(S(=O)(=O)N3CCOCC3)cc2)c1	none
CCCCc1nc2sc3c(=O)n(N)cnc3c2c2c1CCCC2	none
CC1(C)OCC(CNC(=O)c2[nH]c(C(F)(F)F)nc2-c2ccccc2)O1 (stereo not given)	none
O=C(O)CN1C(=O)NC2(CCOc3ccccc32)C1=O (stereo not given)	none
Oc1ccc(N=Nc2ccc3c(c2)OCCO3)c2ncccc12	M4 antag 30.4, CHRM5 antagonist 36.1, M4 ag 36.6, CHRM5 agonist 27.8
O=C(NCc1ccco1)c1ccc2c(c1)C(=O)N(C1CCCCC1)C2=O	CHRM4 PAM 32
Cc1ccc(F)cc1C(=O)N1CCCC1(C)C(=O)NCC(C)C (stereo not given)	none
COc1ccccc1NC(=S)NCCc1ccc(S(N)(=O)=O)cc1	none
O=C(N/C(=C\c1ccccc1)C(=O)N1CCOCC1)c1ccccc1Br	none
O=C(Nc1ccncc1)c1ccc2c(c1)C(=O)N(C1CCCCC1)C2=O	M4 antag 41.7, CHRM5 antagonist 30.8
O=[N+]([O-])c1ccc(N/N=C/C=C/c2ccco2)cc1	CHRM5 antagonist 32, M4 ag 38, CHRM5 agonist 29
O=C(NC(=S)N1CCCCC1c1cccnc1)c1ccc(Br)cc1 (stereo not given)	CHRM4 PAM 15
Cc1nc2ccccc2cc1OCc1ccc(Cl)cc1	CHRM5 antagonist 30
Cc1cccc2c1N(CCCOc1ccc(C(C)(C)C)cc1)C(=O)C2=O	none
CC(C)NC(=O)C1(C)CCN1CCC(=O)c1ccccc1 (stereo not given)	none
CCC(C)c1ccccc1NC(=O)COc1ccc(-n2cnnn2)cc1 (stereo not given)	CHRM4 PAM 20
Cc1cnc(C(=O)OCC(=O)N2C(C)CCCC2C)cn1 (stereo not given)	none
COc1cc(CNC(=O)C2CC(O)CN2C(=O)Nc2ccccc2)cc(OC)c1OC (stereo not given)	none
COc1cc(OC)c(-c2c3cc(O)c(=O)cc-3oc3cc(O)c(O)cc23)cc1OC	M4 antag 52, CHRM5 antagonist 54, M4 ag 212, CHRM5 agonist 326
Cc1ccc(C)c(N2CCN(C(=O)c3cn(C)c4ccc(S(=O)(=O)N(C)C)cc4c3=O)CC2)c1	M4 antag 95
O=C(NC1CCCC1)C1CC(=O)N(c2ccccc2)C1 (stereo not given)	none
O=C(Nc1ccc(-c2nc3ccc(NC(=O)c4cccs4)cc3[nH]2)cc1)c1cccs1	M4 antag 46, CHRM5 antagonist 27
Cc1ccc(N(CC(=O)N2CCCC2)S(C)(=O)=O)c(C)c1	none
N#CNC(=Nc1cccc(C(F)(F)F)c1)SCc1ccc(C(=O)O)cc1	M4 antag 38
CN1CCN(S(=O)(=O)c2ccc(NC(=O)Nc3cccc(Cl)c3)cc2)CC1	M4 antag 28.6
COc1ccc(-c2csc(C(C)(O)c3ccccc3)n2)cc1OC (stereo not given)	none
CN1C(CC(=O)Nc2ccc(Cl)cc2Cl)c2ccccc2CC1(C)C (stereo not given)	M4 antag 29
CCn1c(Cc2ccccc2)n[nH]c1=S	none
CC(C)C(=O)N1CCN(c2ccccc2NC(=O)c2ccc(C#N)cc2F)CC1	none
CCNC(=S)Nc1cccc(S(=O)(=O)Nc2ccccc2OC)c1	none
O=C(Nc1cnn(Cc2ccc(Cl)cc2Cl)c1)c1noc2c1CCCC2	none
COc1ccc(S(=O)(=O)N2CCCCC2)cc1NC(=O)CN(C)C1CCCCC1	none
CC(C)C/C=C1\CCc2c([nH]c3ccccc23)C1=O	CHRM4 PAM 21
CCOc1ccc(C(=O)NCC(=O)NNC(=O)CN(C)S(=O)(=O)c2ccc(Cl)cc2)cc1OCC	none
CCC(C)CCN1C(N(C)C)=NC[C@@H]1C (stereo not given in full)	M4 antag 39
CC(C)Oc1ccc(C(=O)NN2C(=O)NC3(CCCCC3)C2=O)cc1	none
CCCCCCCC1CC(=O)C=C(C)C1C(=O)OCC (stereo not given)	CHRM4 PAM 12
COc1ccc(S(=O)(=O)NCC(=O)N(CC(=O)NCC2CCCO2)Cc2ccc(F)cc2)cc1 (stereo not given)	none
Cc1cccc(C)c1-n1nnnc1C(c1ccccc1)N1CCN(C/C=C/c2ccccc2)CC1 (stereo not given)	CHRM5 antagonist 31.4
O=C(Cc1ccc(Cl)cc1Cl)NCc1cccnc1	none
CC(=O)Nc1ccc(C(=O)COC(=O)C2CC2C)c(F)c1 (stereo not given)	none
Cc1c(Cl)c(=O)oc2cc(OCC(=O)NCc3cccs3)ccc12	CHRM5 PAM 21
